# Source: ChEMBL document CHEMBL3421532, “Synthesis and antiproliferative activity of α-branched α,β-unsaturated ketones in human hematological and solid cancer cell lines” (Eur J Med Chem, 2015)
# Calls of active or inactive are those of the source. The rule behind the calls is not given here.
# Legend:
# Format in all cases: functional, cell-based
# [1] = tested on: MCF7; assay: Cell cycle arrest in human MCF7 cells assessed as increase in cell population at G2/M phase at 10 uM after 48 hrs by flow cytometry
# How it was run: (§1)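 Cells seeded in 6-well plates at 1∙10⁶ (NB4) or 0.45∙10⁶ (A549, MCF-7) per well. Treated for 48 h at 10 (NB4, MCF-7), 20 and 30 (A549), or, for NB4, a lower 5; DMSO solvent control. Cell cycle phase distribution and sub-G1 measured by flow cytometry. Mean of two independent experiments.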
# [2] = tested on: MCF7; assay: Cell cycle arrest in human MCF7 cells assessed as increase in cell population at S phase at 10 uM after 48 hrs by flow cytometry; how it was run: as §1
# [3] = Antiproliferative activity against human NB4 cells assessed as cell growth inhibition after 48 hrs by XTT assay; settings: NB-4, 48 h
# How it was run: (§2)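 NB4 grown in RPMI 1640 with 10% FBS and penicillin/streptomycin, A549 and MCF-7 in DMEM, all at 37 °C and 5% CO2. Cells seeded at 1.5∙10⁴ (NB4) or 1.0∙10⁴ (A549, MCF-7) per well. Adherent lines dosed 24 h after plating, NB4 shortly after. Triplicate concentrations from 0.1 to 100, DMSO control at 0.5% v/v. After 48 h exposure, XTT added for 2 h. A450 minus A690 read, GI50 reported with SE.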
# [4] = tested on: MCF7; assay: Antiproliferative activity against human MCF7 cells assessed as cell growth inhibition after 48 hrs by XTT assay; settings: MCF7, 48 h; how it was run: as §2
# [5] = tested on: A549; assay: Antiproliferative activity against human A549 cells assessed as cell growth inhibition after 48 hrs by XTT assay; settings: A549, 48 h; how it was run: as §2
# [6] = tested on: A549; assay: Cell cycle arrest in human A549 cells assessed as slight increase in cell accumulation at G2/M phase at 20 uM after 48 hrs by flow cytometry; how it was run: as §1
# [7] = tested on: A549; assay: Induction of apoptosis in human A549 cells at 20 to 30 uM after 24 to 48 hrs by annexin V binding assay
# How it was run: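 Cells seeded in 6-well plates at 1∙10⁶ (NB4) or 0.45∙10⁶ (A549, MCF-7) per well. Treated at 5 (NB4), 20 and 30 (A549) or 10 (MCF-7). Apoptotic cell percentage measured by annexin V binding after 24 and 48 h. Mean of two independent experiments.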
# [8] = tested on: A549; assay: Cell cycle arrest in human A549 cells assessed as increase in cell population at S phase at 30 uM after 48 hrs by flow cytometry; how it was run: as §1
# [9] = tested on: A549; assay: Cell cycle arrest in human A549 cells assessed as slight increase in cell population at S phase at 20 uM after 48 hrs by flow cytometry; how it was run: as §1
SMILES,IC50 [4],IC50 [5],Activity [1],Activity [2],IC50 [3],Activity [6],Activity [7],Activity [8],Activity [9]
CC(=O)OC/C(=C\c1ccc(Cl)cc1Cl)C(=O)c1ccccc1,8.7 µM,97 µM,Active,Active,6.6 µM,–,–,–,–
C=C(C/C(=C\c1ccc(C)cc1)C(=O)c1ccccc1)C(=O)c1ccccc1,15.9 µM,20.9 µM,–,–,7.6 µM,–,–,–,–
COc1ccc(C(=O)/C(=C/C2CCCCC2)COC(C)=O)cc1,24 µM,90 µM,–,–,23.3 µM,–,–,–,–
C=C(C(=O)c1ccc(OC)cc1)C(OC(=O)c1ccccc1)c1ccc(Cl)cc1Cl (stereo not given),26.8 µM,79.2 µM,–,–,9.7 µM,–,–,–,–
C=C(C(=O)c1ccc(OC)cc1)C(O)c1ccc(Cl)cc1Cl (stereo not given),9 µM,70 µM,–,–,26.1 µM,–,–,–,–
CC(=O)OC/C(=C/c1ccccc1F)C(=O)c1ccccc1,39.8 µM,20.3 µM,–,–,8.3 µM,–,–,–,–
C=C(C(=O)c1ccc(OC)cc1)C(C)OC(=O)c1ccccc1 (stereo not given),14.5 µM,> 100 µM,–,–,15.7 µM,–,–,–,–
C=C(C(=O)c1ccc(OC)cc1)C(OC(=O)c1ccccc1)c1ccccc1Cl (stereo not given),36 µM,30.5 µM,–,–,8.5 µM,–,–,–,–
C=C(C(=O)c1ccc(OC)cc1)C(OC(=O)c1ccccc1)c1c(F)c(F)c(F)c(F)c1F (stereo not given),45.3 µM,32.1 µM,–,–,12.9 µM,–,–,–,–
COc1ccc(C(=O)/C(=C/C2CCCCC2)CN(C)C(=O)c2ccccc2)cc1,32.7 µM,69.7 µM,–,–,32.4 µM,–,–,–,–
COc1ccc(C(=O)/C(=C/C2CCCCC2)COC(=O)c2ccccc2)cc1,13.7 µM,36 µM,–,–,10.2 µM,–,–,–,–
COc1ccc(C(=O)/C(=C/c2ccc(Cl)cc2Cl)CC(C)C)cc1,> 100 µM,80.3 µM,–,–,14.6 µM,–,–,–,–
C=C(C(=O)c1ccc(OC)cc1OC)C(OC(C)=O)c1ccccc1[N+](=O)[O-] (stereo not given),70.1 µM,> 100 µM,–,–,8.8 µM,–,–,–,–
C=C(C/C(=C\c1ccc(OC(=O)c2ccccc2)cc1)C(=O)c1ccccc1)C(=O)c1ccccc1,61.6 µM,44.4 µM,–,–,8 µM,–,–,–,–
C=C(C(=O)c1ccc(OC)cc1)C(OC(C)=O)C1CCCCC1 (stereo not given),14 µM,> 100 µM,–,–,10.5 µM,–,–,–,–
COc1ccc(C(=O)/C(=C/c2c(F)c(F)c(F)c(F)c2F)CC(C)OC(C)=O)cc1 (stereo not given),> 100 µM,91.7 µM,–,–,49 µM,–,–,–,–
COc1ccc(C(=O)/C(=C/c2ccc(Cl)cc2Cl)CN(C)C(=O)c2ccccc2)cc1,39.7 µM,32.4 µM,–,–,24 µM,–,–,–,–
C=C(C(=O)c1ccc(OC)cc1)C(OC(=O)c1ccccc1)c1ccccc1F (stereo not given),34.2 µM,73.7 µM,–,–,14.3 µM,–,–,–,–
CC(=O)OC/C(=C/c1ccc(Cl)cc1Cl)C(=O)c1ccccc1,31.7 µM,74.5 µM,–,–,12.6 µM,–,–,–,–
COc1ccc(C(=O)/C(=C/C2CCCCC2)CC(C)OC(C)=O)cc1 (stereo not given),> 100 µM,98 µM,–,–,33.4 µM,–,–,–,–
C=C(C(=O)c1ccc(OC)cc1)C(O)c1ccccc1Cl (stereo not given),29.6 µM,28.5 µM,–,–,8.1 µM,–,–,–,–
COc1ccc(C(=O)/C(=C/c2ccc(Cl)cc2Cl)CC2CCCCC2)cc1,> 100 µM,> 100 µM,–,–,48.9 µM,–,–,–,–
COc1ccc(C(=O)/C(=C/c2ccc(Cl)cc2Cl)CN2CCOCC2)cc1,42.3 µM,> 100 µM,–,–,8.5 µM,–,–,–,–
C=C(C(=O)c1ccc(OC)cc1)C(O)c1ccccc1F (stereo not given),30.9 µM,15.7 µM,–,–,6.9 µM,–,–,–,–
C=C(C(=O)c1ccc(OC)cc1)C(OC(C)=O)c1c(F)c(F)c(F)c(F)c1F (stereo not given),6.7 µM,14.8 µM,Active,Active,12.6 µM,Active,Active,Active,Active
C=C(C(=O)c1ccc(OC)cc1)C(OC(C)=O)C(CC)CC (stereo not given),38.9 µM,32.9 µM,–,–,11.8 µM,–,–,–,–
C=C(C(=O)c1ccc(OC)cc1)C(OC(=O)c1ccccc1)C1CCCCC1 (stereo not given),34.3 µM,62.1 µM,–,–,10 µM,–,–,–,–

# More lines, main results first:
IC50 [4],IC50 [5],SMILES,Activity [1],Activity [2],IC50 [3],Activity [6],Activity [7],Activity [8],Activity [9]
26.9 µM,43.8 µM,C=C(C/C(=C\c1ccc(C)cc1)C(=O)c1ccc(OC)cc1)C(=O)c1ccc(OC)cc1,–,–,11.4 µM,–,–,–,–
7.4 µM,22.9 µM,C=C(C/C(=C\c1ccccc1)C(=O)c1ccc(OC)cc1)C(=O)c1ccc(OC)cc1,–,–,7.4 µM,–,–,–,–
> 100 µM,> 100 µM,COc1ccc(C(=O)/C(=C/c2ccccc2F)CCOC(C)=O)cc1,–,–,> 100 µM,–,–,–,–
> 100 µM,58.1 µM,COc1ccc(C(=O)/C(=C/c2c(F)c(F)c(F)c(F)c2F)CCOC(C)=O)cc1,–,–,28.5 µM,–,–,–,–
11.8 µM,45.5 µM,C=C(C(=O)c1ccc(OC)cc1)C(OC(=O)c1ccccc1)c1ccccc1[N+](=O)[O-] (stereo not given),–,–,12.7 µM,–,–,–,–
> 100 µM,> 100 µM,COc1ccc(C(=O)/C(=C/c2ccccc2Cl)CCOC(C)=O)cc1,–,–,51.6 µM,–,–,–,–
18 µM,67.3 µM,C=C(C(=O)c1ccc(OC)cc1)C(OC(C)=O)c1ccccc1F (stereo not given),–,–,9.5 µM,–,–,–,–
36 µM,52 µM,COc1ccc(C(=O)/C(=C\c2ccccc2Cl)COC(=O)c2ccccc2)cc1,–,–,20.1 µM,–,–,–,–
> 100 µM,> 100 µM,COc1ccc(C(=O)/C(=C/c2ccc([N+](=O)[O-])cc2)CCOC(C)=O)cc1,–,–,> 100 µM,–,–,–,–
> 100 µM,13 µM,C=C(C(=O)c1ccc(OC)cc1)C(OC(=O)c1ccccc1)c1ccc([N+](=O)[O-])cc1[N+](=O)[O-] (stereo not given),–,–,10 µM,Active,–,–,–
> 100 µM,40.3 µM,COc1ccc(C(=O)/C(=C/c2ccc(Cl)cc2Cl)CC(C)OC(C)=O)cc1 (stereo not given),–,–,36.8 µM,–,–,–,–
6.1 µM,21.3 µM,C=C(C(=O)c1ccc(OC)cc1)C(OC(C)=O)c1ccc([N+](=O)[O-])cc1 (stereo not given),–,–,10.3 µM,–,–,–,–
17.9 µM,35.2 µM,C=C(C(=O)c1ccc(OC)cc1)C(OC(=O)c1ccccc1)C(CC)CC (stereo not given),–,–,13 µM,–,–,–,–
> 100 µM,> 100 µM,CCC(/C=C(\CCOC(C)=O)C(=O)c1ccc(OC)cc1)CC,–,–,91.1 µM,–,–,–,–
30 µM,22.5 µM,COc1ccc(C(=O)/C(=C/c2ccccc2F)COC(C)=O)cc1,–,–,8.2 µM,–,–,–,–
56.1 µM,66.6 µM,C=C(C(=O)c1ccc(OC)cc1)C(OC(=O)c1ccccc1)c1ccc([N+](=O)[O-])cc1 (stereo not given),–,–,13.2 µM,–,–,–,–
> 100 µM,> 100 µM,COc1ccc(C(=O)/C(=C/c2ccc(C(F)(F)F)cc2)CC(C)C)cc1,–,–,12.6 µM,–,–,–,–
> 100 µM,> 100 µM,COc1ccc(C(=O)/C(=C/c2ccc(C(F)(F)F)cc2)CC2CCCCC2)cc1,–,–,18.2 µM,–,–,–,–
> 100 µM,73.2 µM,COc1ccc(C(=O)/C(=C/c2ccc(Cl)cc2)CC(C)OC(C)=O)cc1 (stereo not given),–,–,62 µM,–,–,–,–
9 µM,20.1 µM,COc1ccc(C(=O)/C(=C/c2ccccc2Cl)COC(=O)c2ccccc2)cc1,Active,Active,7 µM,Active,Active,Active,Active
83.4 µM,69.2 µM,COc1ccc(C(=O)/C(=C/c2ccc(Cl)cc2Cl)CCOC(C)=O)cc1,–,–,34.8 µM,–,–,–,–
28 µM,> 100 µM,CCC(/C=C(\COC(=O)c1ccccc1)C(=O)c1ccc(OC)cc1)CC,–,–,26.8 µM,–,–,–,–
13.7 µM,> 100 µM,CCC(/C=C(\COC(C)=O)C(=O)c1ccc(OC)cc1)CC,–,–,9.5 µM,–,–,–,–
> 100 µM,> 100 µM,COc1ccc(C(=O)/C(=C/c2ccc(Cl)cc2)CC(C)C)cc1,–,–,12.1 µM,–,–,–,–
> 100 µM,> 100 µM,COc1ccc(C(=O)/C(=C/C2CCCCC2)CCOC(C)=O)cc1,–,–,> 100 µM,–,–,–,–
29.8 µM,> 100 µM,C/C=C(\COC(=O)c1ccccc1)C(=O)c1ccc(OC)cc1,–,–,16.2 µM,–,–,–,–
7 µM,70.1 µM,COc1ccc(C(=O)/C(=C/c2ccc([N+](=O)[O-])cc2)CN2CCOCC2)cc1,–,–,5.6 µM,–,–,–,–
> 100 µM,86 µM,COc1ccc(C(=O)/C(=C/c2ccc(Cl)cc2)CCOC(C)=O)cc1,–,–,36.3 µM,–,–,–,–
